Results: PubChem BioAssay AID685 (PCMD, 2007)
About 80 (0.3%) of roughly 30,000 compounds were called active.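 Rule for the calls: active = mutant and wild-type yeast strains alike exhibit over 30% growth inhibition; inconclusive = a strain exceeds 50% while the second remains under 30%; inactive = the rest.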 Only a selection was taken, and actives are over-represented in it overall.

Test: S. cerevisiae growth inhibition, turbidity – wild-type and eIF2Bepsilon R284H mutant, A595, cytotoxicity control for eIF2B function restoration project, primary screen (AID 685);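 note: 0% = untreated cell controls and 100% = YPD media blanks without cells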
Conditions: 16 h, stronger effect = higher value, screened at 25 µM (by protocol)
In short: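 Incubation: 16 h growth with compound, 30 °C; Material: S. cerevisiae wild-type or eIF2Bepsilon-R284H mutant strain; Signal: turbidity measured as absorbance at 595 nm; Medium: YPD yeast growth medium; Measure: growth inhibition (%) versus cell controls and blanks; Doses: 25 µM single dose.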

[1] = S. cerevisiae eIF2Bepsilon-R284H mutant growth

Row | SMILES | growth inhibition [1] [%] | growth inhibition (S. cerevisiae wild-type growth)
1 | CC(C)(C)C(=O)Cn1c(NCCO)nc2ccccc21 | -6.25 | 21% (inactive)
2 | COC(=O)c1sc(=S)n(-c2ccc(Cl)cc2)c1C | 14.5 | 9.64% (inactive)
3 | O=C(O)CCC(=O)NCc1ccc(C(=O)O)cc1 | 16.7 | 9.62% (inactive)
4 | CCCCCCNC(=O)CSc1nccn1Cc1ccccc1 | 11.1 | 20.4% (inactive)
5 | CCC(c1nnnn1C1CCCC1)N1CCN(C(=O)c2ccco2)CC1 (centres undefined) | -13.6 | -4.24% (inactive)
6 | COC(=O)C1CCN(CC(N)=O)CC1 | 17.5 | 20.8% (inactive)
7 | OC(c1ccccc1)c1nccn1Cc1ccccc1 (centres undefined) | 6.98 | 31% (inactive)
8 | Cc1cc(=O)[nH]c(SCC(=O)N2c3ccccc3CC2C)n1 (centres undefined) | 3.57 | 4.67% (inactive)
9 | Cc1ccc(N(CC(=O)Nc2cccc(N(C)S(C)(=O)=O)c2)S(C)(=O)=O)cc1 | 16.1 | 8.21% (inactive)
10 | O=S(=O)(NCCOc1cccc2cccnc12)c1ccc(F)cc1 | 0 | -11.7% (inactive)
11 | CCOC(=O)c1c(NC(=O)CSc2nnc(CNc3ccc(C)cc3C)o2)sc(C)c1C | 25.9 | 25.9% (inactive)
12 | C=CCc1ccc(OCCOc2cccc(/C=N/n3cnnc3)c2)c(OC)c1 | -40.9 | 5% (inactive)
13 | CCN(CC)CCn1c(=S)[nH]c2ncccc2c1=O | 5.13 | 11.5% (inactive)
14 | CS(=O)(=O)N(CC(=O)N1CCN(c2ccc(F)cc2)CC1)C1CCCCC1 | 4.76 | 3.1% (inactive)
15 | CCN(CC)C(=O)CSc1nnc(C2CCCCC2)o1 | 6.82 | 9.66% (inactive)
16 | Cc1nnc(SCC(=O)NC(=O)NC2CCCC2)n1N | 17.4 | 24.3% (inactive)
17 | CCc1c(O)nc(SCC(=O)Nc2ccccc2)n(C(C)CC)c1=O (centres undefined) | 12.8 | 10% (inactive)
18 | CC(C)(C)N1CC(c2nc3ccccc3n2Cc2ccc(F)cc2)CC1=O (centres undefined) | 20 | 5% (inactive)
19 | CC(C)(CNC(=O)c1cc(=O)[nH]c2ccccc12)N1CCOCC1 | -23.8 | -1.08% (inactive)
20 | CC(=NCc1ccco1)c1c(C(F)(F)F)[nH]n(-c2nc3ccccc3s2)c1=O | 7.61 | 34.2% (inactive)
21 | COc1cccc(OCc2cc(/C=N/NC(=O)c3nc(Cl)c(Cl)c(N)c3Cl)ccc2OC)c1 | -17.9 | -14.8% (inactive)
22 | CC(C)Oc1ccc(Oc2ccc(C(F)(F)F)cn2)cc1 | 7.69 | 6% (inactive)

Row | SMILES | growth inhibition [1] [%] | growth inhibition (S. cerevisiae wild-type growth)
23 | COc1ccccc1NC(=O)C1CCCN(c2cc(C)nc3ncnn23)C1 (centres undefined) | -7.89 | 2.42% (inactive)
24 | COc1cccc(N2CC(C(=O)Nc3c(C)cccc3C)CC2=O)c1 (centres undefined) | -17.4 | -10.6% (inactive)
25 | COC(=O)c1ccc(Cc2ccccc2)o1 | 19.4 | 10% (inactive)
26 | COc1ccc(NC(=O)COC(=O)Cn2c(C)nc3ccccc32)cc1OC | -9.52 | -7.04% (inactive)
27 | O=C(CCC(=O)OCC(F)(F)C(F)F)NCc1ccccc1 | 8.11 | 2.5% (inactive)
28 | O=C(Nc1ccccc1-c1nnn(CC(=O)N2CCCc3ccccc32)n1)c1cccc(Cl)c1 | 4.35 | -12.9% (inactive)
29 | CCOc1ccc(S(=O)(=O)Nc2ccc(S(=O)(=O)Nc3cc(OC)ccc3OC)cc2)cc1 | 6.38 | 5.67% (inactive)
30 | COC(=O)c1cc(NC(=O)CC2C(=O)NCCN2C(=O)c2ccc(F)cc2)cc(C(=O)OC)c1 (centres undefined) | 14.3 | 3.33% (inactive)
31 | Nc1nc(SCc2ccccc2Cl)n[nH]1 | 16.2 | -0.77% (inactive)
32 | Cc1ccc(-c2csc(NC(=O)Cc3cccs3)n2)cc1C | 0 | 33.1% (inactive)
33 | CCOC(=O)N1CCN(C(=O)COc2ccc(Br)cc2)CC1 | 0 | 10.3% (inactive)
34 | Cc1ccc(OCCCC(=O)Nc2ccc(N3CCOCC3)cc2)cc1 | -14.3 | 12.7% (inactive)
35 | COc1ccc(S(=O)(=O)NCc2ccc(C(=O)N(C)Cc3ccco3)cc2)cc1 | 6.06 | -4.07% (inactive)
36 | COc1ccc2oc(C)c(NC(C)=O)c2c1 | -6.67 | 17.6% (inactive)
37 | COc1cc(S(=O)(=O)N(Cc2cccs2)C2CC2)ccc1-n1cnnn1 | -4.17 | 13% (inactive)
38 | COc1ccc(C)cc1S(=O)(=O)NCCc1ccccc1 | 12.9 | 4.64% (inactive)
39 | O=C(NCCCCCCNC(=O)NCc1ccco1)NCc1ccco1 | 24.3 | 17.8% (inactive)
40 | CC(C)CC(=O)Nc1cc(C(F)(F)F)ccc1N1CCOCC1 | 10.5 | 18.6% (inactive)
41 | O=C(NCC1CCC(C(=O)O)CC1)OCc1ccccc1 (centres undefined) | 0 | -12.5% (inactive)
42 | O=C(c1cccc(F)c1)N1CCC(O)(c2cccnc2)CC1 | -27.3 | 1.72% (inactive)
43 | CC(=O)OC(C(=O)NC1CCCCC1)c1ccccc1 (centres undefined) | 0 | 11% (inactive)
44 | CCCCSc1[nH]c(=O)c(C(=O)OCC)cc1C#N | 5 | 2.76% (inactive)

Row | SMILES | growth inhibition [1] [%] | growth inhibition (S. cerevisiae wild-type growth)
45 | Cc1ccc(-n2ccc(=O)c(C(=O)O)n2)cc1 | 18.9 | 4.62% (inactive)
46 | CCCCOc1ccc(C(=O)NCc2ccncc2)cc1 | 18.6 | 33.8% (inactive)
47 | COc1cccc2cc(C(=O)N3CCN(C(=O)c4ccccc4)CC3)c(=O)oc12 | 9.38 | 8.28% (inactive)
48 | CC(Oc1ccc(Cl)cc1)c1ccnn1S(C)(=O)=O (centres undefined) | 10.8 | 28.1% (inactive)
49 | CCCc1nc(NCc2ccc3c(c2)OCO3)c2nnn(Cc3ccccc3Cl)c2n1 | -4.84 | -14.3% (inactive)
50 | COC(=O)c1ccc(S(=O)(=O)c2ccc(C(=O)OC)s2)s1 | -35.1 | -57.5% (inactive)
51 | CCC(=O)N(Cc1ccccc1)c1ccccn1 | 15 | 1.54% (inactive)
52 | CC1=NN(/C(=N\c2nnc(C)s2)Nc2ccccc2)[C@H](c2ccc(C)cc2)S1 | -6.45 | 20.2% (inactive)
53 | Cc1cc(NC(=O)CN2CCCC(C)C2)n(-c2nc3ccccc3s2)n1 (centres undefined) | -42.9 | -15.7% (inactive)
54 | CC/S(CC1CC1(Cl)Cl)=N\S(=O)(=O)c1ccc(C)cc1 (centres undefined) | 25.5 | 20.7% (inactive)
55 | CCOC(=O)CSc1nc2ccc(C)cc2[nH]1 | 0 | -5.43% (inactive)
56 | CC(=O)Nc1ccccc1OC(=O)N1CCOCC1 | 2.94 | 27.7% (inactive)
57 | CN(C)/C=C1/C(=O)Nc2ccccc21 | 0 | 16.7% (inactive)
58 | COC(=O)CNC(=O)c1ccccc1F | 16.3 | 19.7% (inactive)
59 | CC(c1ccco1)N(C(=O)COc1ccccc1[N+](=O)[O-])c1ccccn1 (centres undefined) | -23.8 | -11% (inactive)
60 | O=C(C1CCC(C(=O)N2CCCC2)CC1)N1CCCC1 (centres undefined) | -12.9 | -0.38% (inactive)
61 | CCNC(=O)c1sccc1-n1cccc1 | 12.9 | 8.21% (inactive)
62 | CCOc1ccc(NC(=O)CCS(=O)(=O)c2ccc3c(c2)CCCN3C(=O)CC)cc1 | 13.5 | 10.8% (inactive)
63 | COCCCNC(=O)COc1cc(C)c(Cl)c(C)c1 | -13.6 | 8.44% (inactive)
64 | COc1ccc(C2CC(=O)n3c(nc4ccccc43)S2)cc1OC (centres undefined) | -2.13 | 32% (inactive)
65 | COc1cc(C)c(C(C)C)cc1S(=O)(=O)n1ccnc1 | -20 | -17% (inactive)
66 | COc1ccc(OCC(=O)N2CCOCC2)cc1 | 17.9 | 15.5% (inactive)

Row | SMILES | growth inhibition [1] [%] | growth inhibition (S. cerevisiae wild-type growth)
67 | COc1ccc(CN2CN(C(C)C)CSC2=S)cc1 | 81.8 | 44.7% (active)
68 | C/C(=N\NC(=O)c1nc(C)cc(C)n1)c1ccccc1 | 24.3 | 15.2% (inactive)
69 | CCCCc1nnc(NC(=O)CSc2nc(C)cc(=O)[nH]2)s1 | 20 | 14.6% (inactive)
70 | CC1CC2=C(CC1/C=N/NC(N)=S)C(C)(C)CCC2 (centres undefined) | 41.9 | 30% (active)
71 | COc1ccc(N2CCN(Cc3ccc(Br)s3)CC2)cc1 | 10 | 16.1% (inactive)
72 | NC(=O)c1ncc(C(F)(F)F)cc1Oc1ccc(F)cc1 | -3.33 | 19.2% (inactive)
73 | CC1(C)NC(=O)N(CCCCSc2ccc(Cl)cc2)C1=O | 15.6 | 21.2% (inactive)
74 | Cc1cccc(S(=O)(=O)CC(=O)Nc2nc(-c3ccccc3)cs2)c1 | 10 | 3.33% (inactive)
75 | Cc1ccc(C(=O)CSc2nnc(Cn3nnc4ccccc43)n2C)cc1 | 3.7 | 16.7% (inactive)
76 | Cc1cccc(NC(=O)C2CCCN2S(=O)(=O)c2ccc(F)cc2)c1C (centres undefined) | 13.8 | 9.79% (inactive)
77 | COC(=O)COc1ccc(S(=O)(=O)N2CCOCC2)cc1 | 0 | -24.2% (inactive)
78 | O=C(c1ccc(Cl)c(Cl)c1)N1CCCC1 | 8.89 | 28.3% (inactive)
79 | CCOc1cc(N2CCOCC2)c(OCC)cc1NC(=O)COC(=O)[C@H](Cc1c[nH]c2ccccc12)NC(C)=O | 6.98 | 26.6% (inactive)
80 | CC(C)C[C@@H](N)c1nnc(SCC(=O)c2ccc(Cl)cc2)o1 | -4.76 | -22.1% (inactive)
81 | COC(=O)C1C(=O)NCC1c1ccc(OC)cc1 (centres undefined) | 10.3 | 14.6% (inactive)
82 | Cc1cc(C)c2nc(NC(=O)C3CCCO3)sc2c1 (centres undefined) | 28.2 | 10.3% (inactive)
83 | CC(=O)c1cccc(NC(=O)Nc2ccc(C)cc2)c1 | 12.5 | -4.69% (inactive)
84 | CCCCNC(=O)OC(C)CNC(=O)OC (centres undefined) | 15 | 15.4% (inactive)
85 | O=S(=O)(NCC1OCCc2ccccc21)c1ccccc1 (centres undefined) | 15.2 | 16.1% (inactive)
86 | O=C(CCS(=O)(=O)c1cccc2nsnc12)N1CCN(c2ccccc2F)CC1 | 12.5 | 11.5% (inactive)
87 | O=C(CSc1n[nH]c(-c2cccnc2)n1)Nc1ccnc2ccccc12 | 7.69 | 1% (inactive)
